Shown are actives, neighbours in structure and some others; about 1.3% of the full set was active somewhere.
Casp6 inh: blocks human caspase-6 cleavage activity | purified caspase-6, Z-VEID-R110 cleavage fluorescence | P55212 | hit rate 0.53% among 350,000 | inhibition, % at 12.5 µM;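 active means mean inhibition across replicates at least about 35%, with every replicate also reaching that limit, limit read from the data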
S100A4 MyoIIA: blocks human S100A4 binding to myosin IIA peptide | P26447 | S100A4/TAMRA-MyoIIA peptide fluorescence polarization | inhibition, % at 10.7 µM | hit rate 0.14% among 360,000 | AID 652163;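 active means mean inhibition of at least 70% across replicates, with every replicate also reaching that level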
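System – human S100A4 monomer protein, biochemical binding assay · Buffer or medium – Calcium-containing HEPES buffer, pH 7.2 · Timing – 5 min between mix addition and reading · Also added – TAMRA-labelled myosin IIA heavy-chain peptide probe, 5 nM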
RAD52 inh: RAD52 (human) annealing inhibition; recombinant RAD52 DNA annealing, FRET fluorescence; inhibition, % at 18.7 µM; hit rate 0.46% among 360,000;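 active means every replicate showing at least 50% inhibition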
XiGFP reactiv: activators of X-chromosome reactivation in mouse fibroblasts | activation, % at 7.58 µM | hit rate 0.055% among 360,000 | XiGFP mouse fibroblasts, % GFP-positive cells imaging, 3 d; cells co-treated with 5-aza-dC sensitizer; scaled so ellipticine positive control = 100%;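 active means mean normalized replicate activation at least 10% and every replicate at or above 10%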
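Assay system: SV40-immortalized XiGFP fibroblast cells, line 68-5-11; buffer or medium: DMEM plus 5-aza-dC sensitizer; compound: one concentration, pinned; timing: compounds 3 days, fix/stain 15 min at room temperature; benchmarks: positive control ellipticine, 6 µM final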
RAD54 branch: blocks human RAD54 Holliday junction branch migration; Q92698; FAM/BHQ fluorescence; inhibition, % at 10.4 µM; hit rate 0.14% among 360,000;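 active means mean normalized replicate activity at least 40 and at least half of replicates scoring 40 or more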;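 further: inhibitors cause a drop in the FAM fluorescence signal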
Target sequence (Q92698 whole entry, looked up): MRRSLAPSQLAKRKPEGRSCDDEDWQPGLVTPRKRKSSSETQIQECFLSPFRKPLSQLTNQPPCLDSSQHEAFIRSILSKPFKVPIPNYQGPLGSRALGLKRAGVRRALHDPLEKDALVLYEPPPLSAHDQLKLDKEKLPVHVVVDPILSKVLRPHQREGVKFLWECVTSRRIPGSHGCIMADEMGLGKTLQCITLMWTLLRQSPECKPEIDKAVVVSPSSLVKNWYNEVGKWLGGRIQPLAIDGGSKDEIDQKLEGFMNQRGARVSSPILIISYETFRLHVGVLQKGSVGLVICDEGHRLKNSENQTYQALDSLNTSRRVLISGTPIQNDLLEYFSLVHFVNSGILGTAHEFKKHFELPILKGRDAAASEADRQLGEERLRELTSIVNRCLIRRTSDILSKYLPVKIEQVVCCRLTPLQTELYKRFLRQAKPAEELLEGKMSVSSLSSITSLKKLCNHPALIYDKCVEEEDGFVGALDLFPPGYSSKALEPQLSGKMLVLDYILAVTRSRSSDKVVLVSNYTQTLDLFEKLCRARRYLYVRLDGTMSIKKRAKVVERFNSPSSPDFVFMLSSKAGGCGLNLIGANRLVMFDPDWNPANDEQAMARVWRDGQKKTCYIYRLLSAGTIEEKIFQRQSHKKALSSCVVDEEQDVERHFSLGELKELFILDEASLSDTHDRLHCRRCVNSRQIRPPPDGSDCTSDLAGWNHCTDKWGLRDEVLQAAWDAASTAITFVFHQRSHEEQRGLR
MLL AF4-AF9 inh: MLL-AF4/AF9 protein interaction inhibition; P42568; AlphaScreen, biotin-AF4 peptide binding to FLAG-AF9; inhibition, % at 10 µM; hit rate 0.47% among 350,000; AID 651704;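 active means every replicate reaching a set inhibition limit, whatever the replicate mean, cut at about 25% in these data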
Each line names hits and unclear results; the compound was inactive in the other large screens; ! = not active in a repeat.

Cc1ccc(-c2nc(C#N)c(N3CCC(C)CC3)o2)cc1	MLL AF4-AF9 inh 28.1
C[C@@H]1CCCCO[C@H](CN(C)Cc2ccc3c(c2)OCO3)[C@@H](C)CN([C@@H](C)CO)C(=O)c2cc(NC(=O)Nc3ccccc3)ccc2O1	none
CC(=O)N[C@@H]1C=C[C@@H](CC(=O)NCc2ccc(Cl)cc2)O[C@H]1CO	none
C[C@H](CO)N1C[C@H](C)[C@@H](CN(C)Cc2ccc(Oc3ccccc3)cc2)Oc2ccc(NC(=O)CCCN(C)C)cc2CC1=O	RAD52 inh 57, MLL AF4-AF9 inh inconclusive
COc1ccc(CN(C)C[C@@H]2Oc3c(NS(=O)(=O)c4ccc(Cl)cc4)cccc3C(=O)N([C@@H](C)CO)C[C@@H]2C)cc1	none
O=C(O)c1cnn2c1C(=O)N(Cc1cccs1)CC2	Casp6 inh 64 (no result: RAD54 branch)
C[C@H](NC(=O)C[C@@H]1CC[C@@H]2[C@H](COC[C@H](O)CN2C(=O)Nc2cc(Cl)cc(Cl)c2)O1)c1ccccc1	none
CCOc1cccc2sc(=NC(=O)c3ccco3)n(CC(=O)OC)c12	none (no result: RAD54 branch)
Cc1noc(C)c1S(=O)(=O)Nc1ccc2c(c1)C(=O)N([C@H](C)CO)C[C@@H](C)[C@H](CN(C)Cc1ccncc1)O2	none
Cc1ccc2c(c1)N(CCCC(=O)NCCCN1CCCC1=O)C(=O)CO2	MLL AF4-AF9 inh 49
CN(C)CCCN1c2ccc3ccccc3c2Sc2cccc(Cl)c21	MLL AF4-AF9 inh 33.0 (no result: RAD54 branch)
N#CC1C(=O)Nc2cccnc21 (stereo not given)	Casp6 inh 59
Cn1cc(CN2CCC(C(=O)NC(c3ccc(-c4ccccc4)cc3)c3cnccn3)CC2)c2ccccc21 (stereo not given)	MLL AF4-AF9 inh 26
[N-]=[N+]=Nc1ccccc1C[C@]1(C(=O)NCc2ccccc2)COC(c2ccc(OCCCO)cc2)=N1	none (no result: XiGFP reactiv)
Cc1ccc(S(=O)(=O)Nc2ccc3c(c2)C(=O)N([C@H](C)CO)C[C@@H](C)[C@H](CN(C)S(=O)(=O)c2cn(C)cn2)O3)cc1	none
CN(C)C(=O)C[C@@H]1C[C@H]2c3cc(NC(=O)Nc4ccccc4)ccc3O[C@H]2[C@H](CO)O1	none (no result: Casp6 inh, S100A4 MyoIIA, RAD52 inh, MLL AF4-AF9 inh)
COCCN(C(=O)COC(=O)Cc1cccc2ccccc12)c1c(N)n(Cc2ccccc2)c(=O)[nH]c1=O	none
COc1ccc2c3c([nH]c2c1)[C@H](CO)N(C(=O)c1ccncc1)CC31CN(C(=O)CC2CC2)C1	none (no result: Casp6 inh, S100A4 MyoIIA, RAD52 inh, RAD54 branch)
COc1ccc(NC(=O)N2CCCCN3[C@H](C2)[C@@H](c2ccc(C#Cc4ccccc4)cc2)[C@@H]3CO)cc1	RAD52 inh 82 (no result: XiGFP reactiv)
O=C(/C=C/c1ccco1)OCC(=O)N1CCCCC1	Casp6 inh 50
O=C(C[C@H]1C=C[C@H](NC(=O)c2ccc(F)cc2)[C@H](CO)O1)NCc1ccncn1	S100A4 MyoIIA 116
COc1cc2c3nnc(-c4ccc(F)cc4)c-3cn(Cc3ccccc3)c2cc1OC	XiGFP reactiv 91
Cc1ccc(-n2nc(-c3ccco3)cc2C(=O)O)c(C)c1	none (no result: Casp6 inh, RAD54 branch)
C[C@@H]1CN([C@H](C)CO)C(=O)c2ccccc2-c2ccccc2CO[C@@H]1CN(C)C(=O)C1CC1	none (no result: Casp6 inh, S100A4 MyoIIA, RAD52 inh, RAD54 branch, MLL AF4-AF9 inh)
COc1ccc(NC(=O)Nc2ccc3c(c2)[C@@H]2C[C@H](CC(=O)O)O[C@@H](CO)[C@@H]2O3)cc1	none
COc1ccc2c(c1)c(=O)oc1c(C)c(OCc3ccc(C(=O)O)cc3)ccc12	none (no result: XiGFP reactiv, MLL AF4-AF9 inh)
CC(C)N1CCc2c(sc(NC(=O)Cc3ccccc3)c2C(N)=O)C1	none
CCCCn1c(N)c(N(CCOC)C(=O)c2cc(-c3ccco3)nc3ccccc23)c(=O)[nH]c1=O	Casp6 inh 61
C[C@H]1CN([C@@H](C)CO)C(=O)Cc2cc(NC(=O)CCCN(C)C)ccc2O[C@H]1CN(C)Cc1ccc(Oc2ccccc2)cc1	none
